From the array DNA melting data of Ke et al. (doi:10.1101/2024.01.08.574731)

Columns and labels:
[1] = folding enthalpy; higher = less favourable; fluorescence melt of hairpins on a sequencing array, two-state fit; conditions: sodium 0.088 M
Summary of the method: (§1)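 To match UV melts, fitted temperatures were raised by 9.35 °C. These fits were bootstrapped two-state models that gave melting temperature and folding enthalpy, combined by inverse variance over four replicates. The input was normalised Cy3 fluorescence of library hairpins with annealed Cy3 and quencher oligos on a sequenced MiSeq flow cell, imaged in 50 mM Na-HEPES pH 8.0, 25 mM NaCl in 2.5 °C steps up to 60 °C.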

[2] = melting temperature; fluorescence melt of hairpins on a sequencing array, two-state fit, raised by 9.35 °C to match UV melts; conditions: sodium 0.088 M
Summary of the method: as §1

Sequence	folding enthalpy [1]	Tm [2]
GTGTCCGAAAGGATCCAC ((((((....)))..)))	-10.4 kcal/mol	32.7 °C
GAGAATGCGAAAGCACTC (((..(((....))))))	-9.82 kcal/mol	32 °C
GCTCCGGGAAACCAGAGC ((((.((....)).))))	-31.9 kcal/mol	47 °C
GGTAATGGAAACATTGCC ((.((((....)))).))	-29.2 kcal/mol	46.7 °C
CGACCGGAAACGGGTTCG ((((((....)))..)))	-21.4 kcal/mol	38.9 °C
GGGAGTGCGAAAGCACCC (((..(((....))))))	-11.6 kcal/mol	55.2 °C
GGCGTAGGAAACTGCGCC ((((.((....)).))))	-48.8 kcal/mol	62.3 °C
GGGCTGGGAAACCGGTCC ((.(.((....)).).))	-44.6 kcal/mol	49.2 °C
GATAGCGAAAGCTAGATC ((((((....)))..)))	-15.4 kcal/mol	45.2 °C
AGTACGAAAGTACT (((((....)))))	-21.4 kcal/mol	54.1 °C
GTGAGACGAAAGTCCCAC (((.(((....))).)))	-27.3 kcal/mol	50.4 °C
GGCTTGCGAAAGCAGGCC (((.(((....))).)))	-31.3 kcal/mol	69.2 °C
AACCTGAAAAGGTT (((((....)))))	-20 kcal/mol	45.5 °C
GATCTCTTGAGAGATC ((((((....))))))	-32.4 kcal/mol	53.8 °C
GCGGCAGGAAACTGCTGC ((.((((....)))).))	-43.2 kcal/mol	62.9 °C
GTAGTAGGAAACTACCAC ((.((((....)))).))	-17.2 kcal/mol	32.2 °C
GTGAACGGAAACGTTTGC (..((((....))))..)	-22.6 kcal/mol	38.9 °C
GGTACTCGAAAGAGAACC (((.(((....))).)))	-30 kcal/mol	49.8 °C
GTAGTGACGAAAGTCTAC (((..(((....))))))	-15.9 kcal/mol	29.7 °C
GTCTATTCGAAAGAAGAC (((..(((....))))))	-8.48 kcal/mol	23.8 °C
GATCAAGGTGTTGATC ((((((....))))))	-31.7 kcal/mol	46.1 °C
CGCGGAAGGCTCCGCG ((((((....))))))	-30.1 kcal/mol	68.7 °C
GGACTGCGAAAGCATCC (((.(((....))))))	-13.5 kcal/mol	41.8 °C

Sequence	folding enthalpy [1]	Tm [2]
GTGATACGAAAGTACAC (((.(((....))))))	-25.8 kcal/mol	43.7 °C
GGTTATACGAAAGTAACC (((..(((....))))))	-14.7 kcal/mol	38.1 °C
GATCACCATAGTGATC ((((((....))))))	-42.2 kcal/mol	58.5 °C
GGCTTAGAAATAAGCC ((((((....))))))	-33.4 kcal/mol	55.4 °C
GAGCGCGAAAGCGGCCTC ((((((....)))..)))	-11.7 kcal/mol	51.1 °C
GCTTTGCGAAAGCCATGC ((.(.((....)).).))	-11.6 kcal/mol	31.3 °C
GGCCAGCGAAAGCTCGCC (((.(((....))).)))	-38.9 kcal/mol	53.4 °C
GCCCCTGGAAACAAGGGC ((((.((....)).))))	-28.8 kcal/mol	46.1 °C
GCGTGAGACGC ((((...))))	-18.8 kcal/mol	51 °C
GATCTCTGTTGAGATC ((((((....))))))	-41 kcal/mol	54.3 °C
GGTACCGAAAGGTAGACC ((((((....)))..)))	-13.2 kcal/mol	41 °C
GTCGACGAAAGTCGAGAC ((((((....)))..)))	-9.56 kcal/mol	51.9 °C
GATCGTGCTACGATC ((((((...))))))	-41 kcal/mol	57.3 °C
GCGAAGCGAAAGCCTAGC ((.(.((....)).).))	-7.6 kcal/mol	40.2 °C
TTGGAGAAATCCAA (((((....)))))	-11.1 kcal/mol	35.5 °C
GGTTTTACGAAAGTAACC (((..(((....))))))	-11.8 kcal/mol	31.7 °C
GCTTTCGAAAGAAATAGC ((((((....)))..)))	-20 kcal/mol	36.8 °C
GTTCACGAAAGTGACAAC ((((((....)))..)))	-10.1 kcal/mol	35.3 °C
GGTGGCGAAAGCCCCACC ((((((....)))..)))	-11.1 kcal/mol	49.8 °C
GGCTTCGGAAACGAAGTC (.(((((....))))).)	-30.1 kcal/mol	53.5 °C
GAAGCGGAAACGCTTC ((((((....))))))	-33.6 kcal/mol	67.6 °C
GCCTGAGAAATCAGGC ((((((....))))))	-39.2 kcal/mol	62.5 °C
GGAACGACGAAAGTCTCC (((..(((....))))))	-10.9 kcal/mol	27.6 °C
